LYP inh 2 = PTPN22 phosphatase inhibitors, primary screen, biochemical, DiFMUP fluorescence, 2 µM | recombinant LYP catalytic domain | Tyrosine-protein phosphatase non-receptor type 22 (Homo sapiens), Q9Y2R2 | inhibition, % at 2 µM | 0.21% of 96,000 active;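 active = inhibition at 2 µM at or above a set limit, the screen mean plus 3 SD, cut at about 24% in these data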;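 note: 0% = DMSO with enzyme and 100% = enzyme fully blocked by orthovanadate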
Rev-RRE block = HIV-1 Rev-RRE binding inhibitors, primary screen, biochemical, FRET, protein-RNA interaction. P05866. Rev peptide-RRE RNA binding. inhibition, % at 8 µM. 0.79% of 97,000 active. AID 704, 2007;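 active = inhibition above the screen-wide mean plus 3 SD, cut at about 35% in these data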;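 note: 0% = median DMSO wells and 100% = median Neomycin B control wells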
Target sequence (P05866 whole entry, looked up): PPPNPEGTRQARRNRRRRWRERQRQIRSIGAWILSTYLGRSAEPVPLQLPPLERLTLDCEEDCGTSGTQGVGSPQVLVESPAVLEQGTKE
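System: Cy5-labelled duplex RRE RNA binding fluorescein-labelled HIV Rev peptide; Signal: fluorescein-to-Cy5 FRET, 480 nm excitation; Also added: labelled Rev peptide; Compound: one concentration, 8 µM nominal; Buffer or medium: HEPES pH 7.5 salt buffer with EDTA; Read-out: % inhibition of FRET ratio versus controls; Schedule: 5 min preincubation and 15 min binding, 25 °C.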
PLK1 kinase inh = human PLK1 kinase inhibitors, primary screen, biochemical, TR-FRET. recombinant PLK1 kinase, TR-FRET peptide phosphorylation. AID 619, 2007. 0.53% of 97,000 active. inhibition, % at 10 µM. Serine/threonine-protein kinase PLK1 (Homo sapiens), P53350;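 active = inhibition of 50% or more in the single-concentration screen; inactive = inhibition below 50%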;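 note: 0% = DMSO max control and 100% = H-89 dihydrochloride min control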
Target sequence (P53350 whole entry, looked up): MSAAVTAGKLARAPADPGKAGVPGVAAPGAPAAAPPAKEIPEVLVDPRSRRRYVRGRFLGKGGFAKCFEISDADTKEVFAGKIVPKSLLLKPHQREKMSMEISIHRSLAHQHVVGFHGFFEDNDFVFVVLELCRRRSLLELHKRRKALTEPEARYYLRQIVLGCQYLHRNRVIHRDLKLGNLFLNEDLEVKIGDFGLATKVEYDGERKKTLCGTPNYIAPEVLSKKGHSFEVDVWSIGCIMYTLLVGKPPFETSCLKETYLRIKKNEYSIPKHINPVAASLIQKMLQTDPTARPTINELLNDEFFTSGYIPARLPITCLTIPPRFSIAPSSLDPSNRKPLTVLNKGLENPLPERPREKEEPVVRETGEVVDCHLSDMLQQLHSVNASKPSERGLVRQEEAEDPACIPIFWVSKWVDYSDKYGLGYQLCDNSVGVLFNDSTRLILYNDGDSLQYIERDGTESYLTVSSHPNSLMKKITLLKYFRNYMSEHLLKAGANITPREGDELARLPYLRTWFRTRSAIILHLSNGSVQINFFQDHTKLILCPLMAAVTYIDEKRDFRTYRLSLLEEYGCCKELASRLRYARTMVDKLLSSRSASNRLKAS
PTPN22 act = LYP phosphatase activators, primary screen, biochemical, DiFMUP fluorescence, 2 µM; 0.11% of 96,000 active; recombinant LYP; 0 = plate median, 100 = signal doubled; activation, % at 2 µM; Tyrosine-protein phosphatase non-receptor type 22 (Homo sapiens), Q9Y2R2;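 active = activation at 2 µM above a set limit, the mean plus 5 SD, cut at about 37% in these data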
EphB4 ephrin blk = EphB4-ephrin-B2 interaction antagonists, primary screen, biochemical, TNYL-RAW peptide probe, fluorescence polarization. inhibition, % at 7 µM. EphB4 LBD / TNYL-RAW-Alexa532 peptide. 0.15% of 97,000 active. Ephrin type-B receptor 4 (Homo sapiens), P54760. AID 720, 2007;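 active = inhibition above the screen-wide mean inhibition plus 3 SD, cut at about 15% in these data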;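 note: 0% = DMSO wells and 100% = excess unlabeled TNYL-RAW peptide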
Plk1 PBD FP = Plk1 polo box domain binding inhibitors, primary screen, biochemical, fluorescence polarization. Serine/threonine-protein kinase PLK1 (Homo sapiens), P53350. Plk1 PBD phosphopeptide binding. inhibition, %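 (tested at about 20 µM)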. 0.13% of 97,000 active. AID 693, 2007; in the data active = inhibition above about 34%, passing the limit was not always enough
PBD redox DR = redox cycling hydrogen peroxide generation, dose response, artefact control for Plk1 PBD inhibitor project, biochemical; shares compounds with Plk1 PBD FP; redox cycling H2O2 generation, DTT, counter-screen; EC50, µM; 120 tested, under 10 active; AID 876, 2007
LYP act confirm = retest of PTPN22 activators, confirmation, biochemical, DiFMUP fluorescence, single concentration; shares compounds with PTPN22 act; Recombinant LYP, activation; zero set by plate's median compound well; activation, % at 2 µM; 100 tested, under 10 active
Starred values were filed as active, the others as inactive; · = no result given. In the library only some 1.8% were active in any assay of this set; here they are far more common. Unless noted, the rule behind the calls is not given here.

SMILES | LYP inh 2 | Rev-RRE block | PLK1 kinase inh | PTPN22 act | EphB4 ephrin blk | Plk1 PBD FP | PBD redox DR | others
CCOC(=O)c1c(NC(=S)Nc2ccccc2)sc2c1CCCCC2 | 6.2 | 2.3 | -5.6 | -5.7 | -0.4 | -21.9 | ·
CCOC(=O)C1=C(N)OC2=C(C(=O)CC(C)(C)C2)C1c1ccco1 (stereo not drawn) | -14.0 | 7.4 | -14.5 | 9.8 | -0.2 | 11.7 | ·
CC(C)N(Cc1cc2ccccc2[nH]c1=O)C(=O)c1cccnc1 | -9.9 | 4.5 | -8.6 | 7.1 | -4.3 | 35.1* | >50
Cc1ccc(Cl)cc1NC(=O)c1cccc(OC(F)F)c1 | -46.2 | 6.2 | -9.3 | 40.2* | 7.3 | 12.7 | · | LYP act confirm=6.6
COc1cc(NS(=O)(=O)c2ccc(Br)s2)cc(OC)c1 | 0.9 | 4.7 | -6.9 | 0.4 | 2.4 | 7.2 | ·
COc1ccc2c(c1OC)C(=O)OC2CC(=O)O (stereo not drawn) | -7.8 | 8.8 | -9.9 | 7.6 | 10.4 | 40.1* | >50
CCCn1c(Nc2ccccc2)nc2ccccc21 | -6.8 | 4.8 | -3.3 | 7.4 | 1.7 | 8.2 | ·
CCOC(=O)c1c2c(n(C)c1C)C(=O)C(=O)c1ccc(Br)cc1-2 | 7.3 | 4.2 | -5.0 | -7.2 | -1.6 | 116.3* | 0.614*
CSCCC(NC(=O)COc1ccccc1)C(=O)N1CCN(c2ccccc2F)CC1 (stereo not drawn) | -2.9 | 4.0 | -8.0 | 2.5 | -4.5 | -8.3 | ·
COc1ccccc1NC(=O)c1sc2nc(-c3ccco3)ccc2c1N | 11.4 | 29.7 | -3.7 | -12.3 | 4.2 | -19.6 | ·
CC(C)n1cc(/C=C2/SC(=O)N(CC(=O)N3CCCC3)C2=O)c2ccccc21 | 3.7 | -4.9 | -8.9 | 1.0 | -4.3 | -1.1 | ·
Cc1c(Cl)c(-c2n[nH]c(=S)n2-c2ccc(F)cc2)nn1C | 8.4 | 0.7 | -14.1 | -3.4 | -1.9 | -3.7 | ·
COc1ccc2c(c1)CC/C(=C\Nc1ccc3c(c1)OCO3)C2=O | 4.4 | 31.9 | 7.0 | -7.0 | -3.4 | -35.1 | ·
CCC(Sc1nc2n[nH]c(C)c2c(=N)n1-c1cccc(Cl)c1)C(=O)NCCOC (stereo not drawn) | 6.3 | 2.0 | 6.0 | -8.1 | -9.4 | 42.8* | >50
COc1ccc(N=C2C(=Nc3ccc(OC)cc3)N(c3ccc(N(C)C)cc3)C(=S)N2c2ccc(OC)cc2)cc1 | 2.7 | -3.2 | -9.0 | 0.2 | -1.5 | -20.1 | ·
Nc1cc(-c2ccc(Br)cc2)nn1S(=O)(=O)c1cccc2nsnc12 | -9.3 | -0.2 | -2.1 | 6.2 | -5.3 | 47.0* | >50
CC(CCO)Nc1nc2c(c(=O)n(C)c(=O)n2C)n1Cc1cccc(Br)c1 (stereo not drawn) | -7.5 | 8.8 | -8.9 | 2.1 | 1.2 | 7.2 | ·
Cc1nc(CS(=O)(=O)c2ccc(Cl)cc2)cc(Sc2ccc(Cl)cc2)n1 | 11.9 | 10.4 | -1.9 | -8.2 | 2.2 | 8.8 | ·
Cn1c(=O)c2c(ncn2CCCc2ccccc2)n(C)c1=O | -2.9 | 3.8 | -10.6 | 0.4 | -0.9 | 51.4* | >50
O=C(NC(NC(=S)Nc1ccccc1)C(Cl)(Cl)Cl)c1cccc(Cl)c1 (stereo not drawn) | -0.3 | 7.8 | -11.1 | 3.6 | 11.2 | 8.6 | ·
Cc1ccc(S(=O)(=O)c2nc(N3CCOCC3)sc2Cl)cc1 | -3.5 | 6.1 | -9.5 | 3.6 | -6.5 | 20.1 | ·
CCOc1ccccc1N(CC(=O)Nc1ccccc1C(=O)NCc1ccco1)S(C)(=O)=O | 1.7 | 5.1 | -10.1 | -2.9 | -3.8 | -31.9 | ·
Nc1nc(OCC(F)(F)F)cc(Oc2ccccc2F)n1 | 1.0 | 5.9 | -3.1 | -4.0 | 0.3 | -0.1 | ·
Cn1c(SCc2nn[nH]n2)nc2c1c(=O)n(Cc1ccccc1Cl)c(=O)n2C | -1.8 | 3.5 | -1.0 | 4.2 | -1.1 | 5.7 | ·
Cc1ccccc1NC(=O)CN(c1ccc(F)cc1)S(C)(=O)=O | -9.0 | 0.8 | -14.8 | 7.7 | -5.6 | 3.6 | ·
SMILES | LYP inh 2 | Rev-RRE block | PLK1 kinase inh | PTPN22 act | EphB4 ephrin blk | Plk1 PBD FP | PBD redox DR | others
COC(=O)CNC(=O)C12CC3(C)CC(C)(CC(C)(C3)C1)C2 | -0.1 | -4.3 | -9.2 | -4.0 | 2.7 | 33.4* | >50
O=c1ccc(Oc2nc(N3CCOCC3)nc(N3CCOCC3)n2)n[nH]1 | -2.7 | 3.5 | -1.7 | 5.7 | -5.7 | -0.3 | ·
COc1ncnc2c1cnn2-c1ccccc1 | -38.3 | 1.9 | -3.1 | 37.6* | 0.1 | -4.7 | · | LYP act confirm=1.3
CN(C)S(=O)(=O)N(CC(=O)Nc1ccccc1F)c1ccccc1 | -38.4 | -3.9 | -4.0 | 39.1* | -2.1 | -15.5 | · | LYP act confirm=-4.1
Cn1cc(SCC(=O)Nc2ccc3c(c2)OCCO3)c2ccccc21 | 0.1 | 2.1 | 4.0 | -2.3 | -4.4 | 44.3* | >50
COc1ccc(Oc2ccccc2C=O)cc1 | 1.5 | 0.4 | -15.2 | 1.0 | 1.4 | -18.1 | ·
CCNC(=O)NC(=O)C(C)OC(=O)c1cccnc1SC (stereo not drawn) | 9.5 | 0.2 | -3.1 | -11.8 | -7.5 | 50.6* | >50
CC(C)(CSc1nncn1N)NS(=O)(=O)c1ccc(Cl)cc1 | -17.2 | 8.0 | -4.5 | 16.4 | 2.0 | -0.5 | ·
O=C1C(C2=C(O)c3ccccc3C2=O)=Nc2ccccc21 | -13.6 | 12.8 | 23.4 | 12.2 | -5.2 | 66.3* | 29.1*
CCn1cnc2sc(C(=O)N3CCN(c4ccc(OC)cc4)CC3)c(C)c2c1=O | 3.8 | -2.2 | -4.5 | -3.8 | -0.7 | 44.8* | >50
CC(=O)N(/N=C1\Sc2ccccc2C1=O)c1cccc(C)c1 | 7.8 | 7.8 | -10.9 | -6.2 | -5.6 | 76.7* | >50
CC1=CCC2C(=O)N(CCc3c[nH]c4ccccc34)C(=O)C2C1 (stereo not drawn) | -6.0 | 1.9 | -8.7 | 6.1 | -1.6 | 12.4 | ·
O=C(COc1ccccc1)Nc1ccc(S(=O)(=O)N2CCOCC2)cc1 | -5.6 | 7.4 | -6.1 | 3.7 | 6.5 | 40.3* | >50
O=C(O)C1CCCCC1C(=O)Nc1ccc2c(c1)OCCO2 (stereo not drawn) | 2.6 | 0.4 | -8.2 | -5.0 | -8.2 | 52.0* | >50
O=C(NC(NC(=S)Nc1ccc(Cl)cc1Cl)C(Cl)(Cl)Cl)c1cccc([N+](=O)[O-])c1 (stereo not drawn) | 1.4 | 4.6 | -1.8 | 2.6 | -3.4 | 55.8* | >50
Cn1c(=O)c2c(ncn2Cc2ccccc2)n(C)c1=O | 3.8 | 2.3 | -0.5 | -5.1 | 0.8 | -10.1 | ·
OCC(CO)(CO)N=Cc1cc(Br)ccc1O | -13.3 | 3.3 | -6.8 | 11.1 | -4.4 | 46.8* | >50
CCc1noc(C)c1C(=O)N1CCOCC1 | 9.2 | 0.5 | -5.2 | -11.9 | 5.8 | 40.6* | >50
